Experimental data reported in ChEMBL document CHEMBL1268876, “Intrinsic electrophilicity of the 4-methylsulfonyl-2-pyridone scaffold in glucokinase activators: role of glutathione-S-transferases and in vivo quantitation of a glutathione conjugate in rats” (Bioorg Med Chem Lett, 2010).

Experiments:
[1] = Chemical stability assessed as formation of compound 2 in pH 7.4 phosphate buffer in presence of 5 mM GSH for 60 mins at 37 degC at 10 uM by UV chromatography; format: physicochemical; details: pH 7.4, 1 h
Procedure, shortened: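 Test compound at 10 µM in 0.1 M phosphate buffer, pH 7.4, with or without 5 mM GSH, 60 min at 37 °C in a shaking water bath open to air. Stopped with ice-cold acetonitrile containing 0.1% formic acid, then centrifuged. Supernatant analyzed by LC–MS/MS and UV (300 nm) on a C18 column with an ammonium formate/acetonitrile gradient.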

Liver microsomes [2] = assay: Metabolic stability in human liver microsomes assessed as formation of compound at 10 uM in presence of 5 mM GSH and 1.3 mM NADPH by UV chromatography; format: ADME, Microsome
Procedure, shortened: (§1)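 Test compound at 10 µM with 5 mM GSH in human liver microsomes (NADPH-supplemented or not), human liver cytosol, or human placental GST. Incubated 60 min at 37 °C in a shaking water bath open to air; microsomal and cytosolic reactions started by adding the matrix. Controls lacked NADPH and/or GSH. Quenched with ice-cold acetonitrile containing 0.1% formic acid, then centrifuged. Supernatant analyzed by LC–MS/MS with UV detection at 300 nm.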

[3] = Metabolic stability in human liver cytosol assessed as formation of compound at 10 uM in presence of 5 mM GSH and 1.3 mM NADPH by UV chromatography; format: ADME; procedure, shortened: as §1
[4] = Metabolic stability in presence of human placental GST assessed as formation of compound at 10 uM in presence of 5 mM GSH and 1.3 mM NADPH by UV chromatography; format: ADME; procedure, shortened: as §1
Liver microsomes [5] = assay: Metabolic stability in human liver microsomes assessed as formation of compound at 10 uM in presence of 5 mM GSH and in absence of NADPH by UV chromatography; format: ADME, Microsome; procedure, shortened: as §1

SMILES | Stability [1] | Stability (Liver microsomes [2]) | Stability [3] | Stability [4] | Stability (Liver microsomes [5])
Cc1cnc(NC(=O)[C@H](CC2CCCC2)n2cc(S(C)(=O)=O)ccc2=O)cn1 | Stable | Stable | Stable | Stable | Stable
Cc1cnc(NC(=O)[C@H](CC2CCCC2)n2cccc(S(C)(=O)=O)c2=O)cn1 | Stable | Stable | Stable | Stable | Stable
Cc1cnc(NC(=O)[C@H](CC2CCCC2)n2ccc(S(C)(=O)=O)cc2=O)cn1 | Unstable | Unstable | Unstable | Unstable | Unstable

Other lines, results leading:

Stability [1] | Stability (Liver microsomes [2]) | Stability [3] | Stability [4] | Stability (Liver microsomes [5]) | SMILES
Stable | Stable | Unstable | Unstable | Stable | Cc1cnc(NC(=O)[C@H](CC2CCCC2)n2ccc(Br)cc2=O)cn1
Stable | Stable | Stable | Stable | Stable | Cc1cnc(NC(=O)[C@H](CC2CCCC2)n2ccccc2=O)cn1
